# Data as given in publication PMC10586521 (Journal of medicinal chemistry, 2023).
# Key:
# Assay type in all cases: cell-based
# [1] = tested on: HCT116 colorectal carcinoma cells; experiment: MTS cell viability / cell growth inhibition assay in HCT116 cells; settings: for GI50: Homo sapiens, HCT-116, 72 h; for fold loss in activity: comparator not stated, side chain terminus modification; for fold less effective (GI50) compared to 17S-FD-895 / fold loss in cell growth inhibitory activity (GI50) compared to 1: HCT116 cells, 72 h; for fold less effective (GI50) compared to 17S-FD-895: comparator printed as 17S-FD-895 (1a); for fold loss in cell growth inhibitory activity (GI50) compared to 1: relative to FD-895 (1)
# [2] = tested on: DNAJB1; experiment: qRT-PCR splice modulation, DNAJB1 intron retention in HCT116 cells; settings: for DNAJB1 intron retention: HCT116, 24 h, 100-500 nM, compared to 1; for DNAJB1 intron 2 retention: HCT116, 4 h, ~20 times GI50, relative to 1
# [3] = tested on: SF3A1; experiment: qRT-PCR splice modulation, SF3A1 intron retention in HCT116 cells; settings: for SF3A1 intron retention: HCT116, 24 h, 100-500 nM, compared to 1; for SF3A1 intron 6 retention: HCT116, 4 h, ~20 times GI50, relative to 1
# [4] = tested on: SF3B2; experiment: qRT-PCR splice modulation, SF3B2 intron retention in HCT116 cells
# [5] = tested on: PLK-1; experiment: qRT-PCR splice modulation, PLK-1 exon skipping/expression in HCT116 cells; settings: for PLK-1 expression/splicing: HCT116, 24 h, 100-500 nM; for effect on exon 3 inclusion in PLK-1: HCT116, 4 h, ~20 times GI50
# Method in brief: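 HCT116 (ATCC, mycoplasma-tested, ≤5 passages) in supplemented McCoy's 5a with 0.5% DMSO, exposed 4 h or 24 h (100, 250, 500 nM); untreated control. Total RNA isolated, 1 μg DNase I-treated, cDNA made; qPCR on 5 ng cDNA with primers for intron retention/exon skipping. Cycling: 95 °C 10 min; 40× (95 °C 30 s, 55 °C 60 s, 72 °C 60 s). 2−ΔΔCT vs GAPDH, untreated set to 1.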
# [6] = tested on: SF2; experiment: qRT-PCR, SF2 RNA expression in HCT116 cells; settings: for SF2 expression: HCT116, 24 h, 100-500 nM; for down regulation of SF2 expression: HCT116, 4 h, ~20 times GI50
# [7] = tested on: AURKA; experiment: qRT-PCR splice modulation, AURKA exon skipping/expression in HCT116 cells; settings: HCT116, 24 h, 100-500 nM
# [8] = tested on: HCT116 tumor cells; experiment: qRT-PCR splice modulation, overall profile over the gene panel in HCT116 cells; settings: HCT116, 24 h, 100, 250 and 500 nM
# [9] = tested on: SF3A3; experiment: qRT-PCR splice modulation, SF3A3 intron retention in HCT116 cells; settings: HCT116, 24 h, 100-500 nM, compared to 1
# Method in brief: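 HCT116 cells (ATCC, mycoplasma-tested, ≤5 passages), supplemented McCoy's 5a with 0.5% DMSO, treated 24 h at 100, 250 or 500 nM; untreated cells as control. Total RNA extracted, 1 μg DNase I-treated, converted to cDNA; qPCR on 5 ng cDNA using intron-retention primers, 95 °C 10 min then 40 cycles 95/55/72 °C. Levels by 2−ΔΔCT relative to GAPDH, untreated = 1.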
# [10] = HCT116, 24 h, 100-500 nM, compared to 1
# [11] = HCT116, 4 h, ~20 times GI50, compared to 1
compound,measurement,setting,value
"CC[C@H](OC)[C@@H](C)[C@H]1O[C@@H]1[C@@H](O)[C@H](C)/C=C/C=C(\C)[C@H]1OC(=O)C[C@H](O)CC[C@@](C)(O)[C@@H](OC(C)=O)/C=C/[C@@H]1C [Compound 1d, 17S-FD-895]",GI50,[1],< 10 nM
same,DNAJB1 intron retention,[2],decreased level of intron retention
same,SF3A1 intron retention,[3],dose dependent-increase intron retention
same,SF3B2 intron retention,[4]; [10],dose dependent-increase intron retention
same,PLK-1 expression/splicing,[5],decreased effect
same,SF2 expression,[6],decreased effect
"CC[C@@H](OC)[C@H](C)[C@H]1O[C@@H]1[C@@H](O)[C@H](C)/C=C/C=C(\C)[C@H]1OC(=O)C[C@H](O)CC[C@@](C)(O)[C@@H](OC(C)=O)/C=C/[C@@H]1C [Compound 1j, 17S,20S,21R-FD-895]",fold loss in activity,[1],100 fold
same,SF3A1 intron 6 retention,[3],more effective than 1
same,AURKA expression,[7],reducing the expression of AURKA at 500 nM
same,overall splicing activity over the genes tested,[8],splicing profile comparable to 1i
"CC[C@H](OC)[C@@H](C)[C@H]1O[C@@H]1[C@H](O)[C@H](C)/C=C/C=C(\C)[C@H]1OC(=O)C[C@@H](O)CC[C@@](C)(O)[C@@H](OC(C)=O)/C=C/[C@@H]1C [Compound 1a, 3S-FD-895]",GI50,[1],< 10 nM
same,DNAJB1 intron 2 retention,[2],highest level of intron retention
same,SF3A1 intron 6 retention,[3],more effective than 1
same,SF3B2 intron retention,[4]; [11],improved efficacy
same,effect on exon 3 inclusion in PLK-1,[5],most potent effect
"CC[C@H](OC)[C@@H](C)[C@H]1O[C@@H]1[C@@H](O)[C@H](C)/C=C/C=C(\C)[C@H]1OC(=O)C[C@H](O)CC[C@@](C)(O)[C@H](OC(C)=O)/C=C/[C@@H]1C [Compound 1h, 7R,17S-FD-895]",fold less effective (GI50) compared to 17S-FD-895,[1],318 fold
"CC[C@H](OC)[C@@H](C)[C@H]1O[C@@H]1[C@@H](OC)[C@H](C)/C=C/C=C(\C)[C@H]1OC(=O)C[C@H](O)CC[C@@](C)(O)[C@@H](OC(C)=O)/C=C/[C@@H]1C [Compound 1f, 17-methoxy-17S-FD-895]",fold loss in cell growth inhibitory activity (GI50) compared to 1,[1],21 fold
same,SF3A1 intron 6 retention,[3],more effective than 1
"CC[C@H](OC)[C@@H](C)[C@H]1O[C@@H]1[C@H](O)[C@H](C)/C=C/C=C(\C)[C@H]1OC(=O)C[C@H](O)CC[C@@](C)(O)[C@@H](OC(C)=O)/C=C/[C@@H]1C [Compound 1, FD-895]",GI50,[1],< 10 nM
same,PLK-1 expression/splicing,[5],weak efficacy
same,down regulation of SF2 expression,[6],highest efficacy
same,SF2 expression,[6],weak efficacy
same,overall splicing activity over the genes tested,[8],altered the splicing of nearly all genes tested
"CC[C@H](OC)[C@@H](C)[C@@H]1O[C@H]1[C@@H](O)[C@H](C)/C=C/C=C(\C)[C@H]1OC(=O)C[C@H](O)CC[C@@](C)(O)[C@@H](OC(C)=O)/C=C/[C@@H]1C [Compound 1i, 17S,18S,19S-FD-895]",fold loss in activity,[1],100 fold
same,SF3A1 intron 6 retention,[3],more effective than 1
same,PLK-1 expression/splicing,[5],increased the RNA expression
same,overall splicing activity over the genes tested,[8],drastic reduction in splicing activity
"CC[C@H](OC)[C@@H](C)[C@H]1O[C@@H]1[C@H](OC)[C@H](C)/C=C/C=C(\C)[C@H]1OC(=O)C[C@H](O)CC[C@@](C)(O)[C@@H](OC(C)=O)/C=C/[C@@H]1C [Compound 1e, 17-methoxy-FD-895]",DNAJB1 intron 2 retention,[2],highest level of intron retention
same,SF3A1 intron 6 retention,[3],more effective than 1
same,SF3B2 intron retention,[4]; [11],improved efficacy
same,overall splicing activity over the genes tested,[8],comparable or slightly reduced splice modulatory activity
"CC[C@H](OC)[C@@H](C)[C@H]1O[C@@H]1[C@@H](O)[C@H](C)/C=C/C=C(\C)[C@H]1OC(=O)C[C@@H](O)CC[C@@](C)(O)[C@@H](OC(C)=O)/C=C/[C@@H]1C [Compound 1g, 3S,17S-FD-895]",fold less effective (GI50) compared to 17S-FD-895,[1],52 fold
same,fold loss in cell growth inhibitory activity (GI50) compared to 1,[1],75 fold
same,DNAJB1 intron 2 retention,[2],highest level of intron retention
same,DNAJB1 intron retention,[2],expected loss in intron retention
same,SF3A1 intron retention,[3],expected loss in intron retention
same,SF3B2 intron retention,[4]; [11],improved efficacy
same,SF3B2 intron retention,[4]; [10],expected loss in intron retention
same,PLK-1 expression/splicing,[5],reduced PLK-1 expression
same,down regulation of SF2 expression,[6],highest efficacy
same,SF2 expression,[6],reduced ability to inhibit SF2 expression
same,SF3A3 intron retention,[9],comparable intron retention
"CC[C@H](OC)[C@@H](C)[C@H]1O[C@@H]1[C@H](O)[C@H](C)/C=C/C=C(\C)[C@H]1OC(=O)C[C@H](O)CC[C@@](C)(O)[C@H](OC(C)=O)/C=C/[C@@H]1C [Compound 1b, 7R-FD-895]",fold loss in cell growth inhibitory activity (GI50) compared to 1,[1],300 fold
same,effect on exon 3 inclusion in PLK-1,[5],most potent effect
same,overall splicing activity over the genes tested,[8],loss of splicing activity
"CC[C@H](OC)[C@@H](C)[C@H]1O[C@@H]1[C@H](O)[C@H](C)/C=C/C=C(\C)[C@@H]1OC(=O)C[C@H](O)CC[C@@](C)(O)[C@@H](OC(C)=O)/C=C/[C@H]1C [Compound 1c, 10R,11R-FD-895]",fold loss in cell growth inhibitory activity (GI50) compared to 1,[1],"21,700 fold"
